# Data: ChEMBL document CHEMBL4610127, “Novel Autotaxin Inhibitor for the Treatment of Idiopathic Pulmonary Fibrosis: A Clinical Candidate Discovered Using DNA-Encoded Chemistry” (J Med Chem, 2020)
# Activity calls are given as the source filed them. No cut-off for these calls is given here.
# Experiments:
# [1] = AUClast in dog at 1 mg/kg, po; type: ADME, organism-based, Canis lupus familiaris; design: dose 1 mg/kg, time 0 - last, route oral; settings: in vivo
# Cytochrome P450 2D6 = Cytochrome P450 2D6 (Homo sapiens, UniProt P10635); assay: Inhibition of CYP2D6 (unknown origin); type: ADME
# Rattus norvegicus = assay: Inhibition of LPA (20:4) production in rat at 0.1 to 30 mg/kg, po measured after 4 hrs by LC-MS/MS analysis; type: functional, organism-based
# Summary of the method: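 Rats dosed orally across a dose range. LPA 20:4 and compound levels measured by LC-MS/MS in blood at 4 h post-dose. LPA 20:4 chosen because it is more abundant in rats. Average percent inhibition of LPA plotted against plasma compound level to derive IC50.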
# [2] = Cmax in mouse at 10 mg/kg, po; type: ADME, organism-based; design: dose 10 mg/kg, route oral; settings: in vivo
# Mus musculus [3] = assay: Anti-fibrotic activity in C57BL/6 mouse model of bleomycin-induced lung fibrosis assessed as reduction in hydroxyproline levels at 100 to 300 mg/kg, po BID for 21 days dosed 7 days after bleomycin treatment; type: functional, organism-based
# Summary of the method: (§1)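 Mice given oral BID doses (30, 100 or 300 mg/kg) starting seven days after bleomycin. Killed 21 days after bleomycin; lung fibrosis scored by hydroxyproline in one group. GLPG1690 at 30 and 100 mg/kg BID as control. Medians and p-values against bleomycin + vehicle.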
# [4] = Half life in dog at 1 mg/kg, po; type: ADME, organism-based, Canis lupus familiaris; settings: in vivo
# [5] = Oral bioavailability in dog at 1 mg/kg; type: ADME, organism-based, Canis lupus familiaris; settings: in vivo
# [6] = Protein binding in rat plasma; type: ADME, cell-free; settings: read-out: PPB (converted)
# [7] = Volume of distribution at steady state in rat at 1 mg/kg, iv; type: ADME, organism-based; settings: in vivo, read-out: Vdss
# [8] = Volume of distribution at steady state in mouse at 1 mg/kg, iv; type: ADME, organism-based; settings: in vivo, read-out: Vdss
# [9] = biological target: Lysophosphatidic acid receptor 2 (Homo sapiens, UniProt Q9HBW0); assay: Inhibition of LPAR2 (unknown origin)
# Mus musculus [10] = assay: Anti-fibrotic activity in C57BL/6 mouse model of bleomycin-induced lung fibrosis assessed as reduction in lung fibrosis levels at 30 to 300 mg/kg, po BID for 21 days dosed 7 days after bleomycin treatment by trichrome staining based assay; type: functional, organism-based
# Summary of the method: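 Therapeutic mode: oral BID dosing (30, 100, 300 mg/kg) began seven days after bleomycin. Mice killed 21 days after bleomycin; fibrosis quantitated by trichrome staining of lung tissue in a separate group from the hydroxyproline group. GLPG1690 at 30 and 100 mg/kg BID as control.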
# [11] = Volume of distribution at steady state in dog at 1 mg/kg, iv; type: ADME, organism-based, Canis lupus familiaris; settings: in vivo, read-out: Vdss
# [12] = Protein binding in human plasma; type: ADME, cell-free; settings: read-out: PPB (converted)
# Cytochrome P450 3A4 = Cytochrome P450 3A4 (Homo sapiens, UniProt P08684); assay: Inhibition of CYP3A4 (unknown origin); type: ADME
# [13] = biological target: Lysophosphatidic acid receptor 1 (Homo sapiens, UniProt Q92633); assay: Inhibition of LPAR1 (unknown origin)
# [14] = Half life in human liver microsomes; type: ADME, Microsome
# Mus musculus [15] = assay: Anti-fibrotic activity in C57BL/6 mouse model of bleomycin-induced lung fibrosis assessed as reduction in hydroxyproline levels at 30 mg/kg, po BID for 21 days dosed 7 days after bleomycin treatment; type: functional, organism-based; summary of the method: as §1
# [16] = Cmax in dog at 1 mg/kg, po; type: ADME, organism-based, Canis lupus familiaris; design: dose 1 mg/kg, route oral; settings: in vivo
# [17] = Clearance in rat at 1 mg/kg, iv; type: ADME, organism-based; settings: in vivo
# [18] = Half life in rat at 1 mg/kg, iv; type: ADME, organism-based; settings: in vivo
# [19] = Half life in rat at 5 mg/kg, po; type: ADME, organism-based; settings: in vivo
# [20] = Clearance in mouse at 1 mg/kg, iv; type: ADME, organism-based; settings: in vivo
# [21] = biological target: T1, Ectonucleotide pyrophosphatase/phosphodiesterase family member 1 (Homo sapiens, UniProt P22413); assay: Inhibition of ENPP1 (unknown origin)
# T1 sequence (P22413 whole entry): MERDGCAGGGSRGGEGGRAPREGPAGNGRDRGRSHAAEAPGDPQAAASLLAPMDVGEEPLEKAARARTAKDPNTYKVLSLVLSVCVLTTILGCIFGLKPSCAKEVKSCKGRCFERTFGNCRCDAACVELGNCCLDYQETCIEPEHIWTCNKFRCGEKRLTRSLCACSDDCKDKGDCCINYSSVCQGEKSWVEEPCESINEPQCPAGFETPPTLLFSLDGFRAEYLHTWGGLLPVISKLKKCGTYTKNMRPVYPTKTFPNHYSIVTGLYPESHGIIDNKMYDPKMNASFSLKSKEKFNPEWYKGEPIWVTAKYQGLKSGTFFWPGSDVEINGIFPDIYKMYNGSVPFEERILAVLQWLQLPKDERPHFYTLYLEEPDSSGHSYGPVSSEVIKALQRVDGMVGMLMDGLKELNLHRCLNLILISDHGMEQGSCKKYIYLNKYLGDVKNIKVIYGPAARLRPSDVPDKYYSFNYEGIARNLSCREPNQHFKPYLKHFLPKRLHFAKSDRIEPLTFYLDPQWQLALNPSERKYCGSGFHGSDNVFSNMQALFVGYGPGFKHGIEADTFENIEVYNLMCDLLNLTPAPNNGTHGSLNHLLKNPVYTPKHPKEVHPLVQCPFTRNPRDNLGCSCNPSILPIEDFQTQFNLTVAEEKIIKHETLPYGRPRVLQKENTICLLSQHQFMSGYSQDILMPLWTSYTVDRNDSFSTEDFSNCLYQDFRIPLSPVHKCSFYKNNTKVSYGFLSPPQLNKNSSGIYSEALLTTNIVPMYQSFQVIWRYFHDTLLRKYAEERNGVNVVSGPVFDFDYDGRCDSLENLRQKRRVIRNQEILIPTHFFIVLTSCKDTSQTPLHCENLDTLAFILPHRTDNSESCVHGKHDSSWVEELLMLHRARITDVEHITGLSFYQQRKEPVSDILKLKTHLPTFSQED
# [22] = biological target: Voltage-gated inwardly rectifying potassium channel KCNH2 (Homo sapiens, UniProt Q12809); assay: Inhibition of human ERG by GLP based assay
# Autotaxin (Mus musculus) = Autotaxin (Mus musculus) (UniProt Q9R1E6); assay: Potency index, ratio of IC50 for GLPG1690 to IC50 for test compound for inhibition of autotaxin in mouse plasma assessed as reduction in LPA (18:2) production incubated for 2 hrs LC-MS-/MS analysis; type: cell-free
# Autotaxin [23] = biological target: Autotaxin (Homo sapiens, UniProt Q13822); assay: Potency index, ratio of IC50 for GLPG1690 to IC50 for test compound for inhibition of autotaxin in human plasma assessed as reduction in LPA (18:2) production incubated for 2 hrs LC-MS-/MS analysis; type: cell-free
# Autotaxin [24] = biological target: Autotaxin (Mus musculus, UniProt Q9R1E6); assay: Inhibition of autotaxin in mouse plasma assessed as reduction in LPA (18:2) production incubated for 2 hrs LC-MS-/MS analysis; type: cell-free
# Voltage-gated inwardly rectifying potassium channel KCNH2, sequence (Q12809 whole entry): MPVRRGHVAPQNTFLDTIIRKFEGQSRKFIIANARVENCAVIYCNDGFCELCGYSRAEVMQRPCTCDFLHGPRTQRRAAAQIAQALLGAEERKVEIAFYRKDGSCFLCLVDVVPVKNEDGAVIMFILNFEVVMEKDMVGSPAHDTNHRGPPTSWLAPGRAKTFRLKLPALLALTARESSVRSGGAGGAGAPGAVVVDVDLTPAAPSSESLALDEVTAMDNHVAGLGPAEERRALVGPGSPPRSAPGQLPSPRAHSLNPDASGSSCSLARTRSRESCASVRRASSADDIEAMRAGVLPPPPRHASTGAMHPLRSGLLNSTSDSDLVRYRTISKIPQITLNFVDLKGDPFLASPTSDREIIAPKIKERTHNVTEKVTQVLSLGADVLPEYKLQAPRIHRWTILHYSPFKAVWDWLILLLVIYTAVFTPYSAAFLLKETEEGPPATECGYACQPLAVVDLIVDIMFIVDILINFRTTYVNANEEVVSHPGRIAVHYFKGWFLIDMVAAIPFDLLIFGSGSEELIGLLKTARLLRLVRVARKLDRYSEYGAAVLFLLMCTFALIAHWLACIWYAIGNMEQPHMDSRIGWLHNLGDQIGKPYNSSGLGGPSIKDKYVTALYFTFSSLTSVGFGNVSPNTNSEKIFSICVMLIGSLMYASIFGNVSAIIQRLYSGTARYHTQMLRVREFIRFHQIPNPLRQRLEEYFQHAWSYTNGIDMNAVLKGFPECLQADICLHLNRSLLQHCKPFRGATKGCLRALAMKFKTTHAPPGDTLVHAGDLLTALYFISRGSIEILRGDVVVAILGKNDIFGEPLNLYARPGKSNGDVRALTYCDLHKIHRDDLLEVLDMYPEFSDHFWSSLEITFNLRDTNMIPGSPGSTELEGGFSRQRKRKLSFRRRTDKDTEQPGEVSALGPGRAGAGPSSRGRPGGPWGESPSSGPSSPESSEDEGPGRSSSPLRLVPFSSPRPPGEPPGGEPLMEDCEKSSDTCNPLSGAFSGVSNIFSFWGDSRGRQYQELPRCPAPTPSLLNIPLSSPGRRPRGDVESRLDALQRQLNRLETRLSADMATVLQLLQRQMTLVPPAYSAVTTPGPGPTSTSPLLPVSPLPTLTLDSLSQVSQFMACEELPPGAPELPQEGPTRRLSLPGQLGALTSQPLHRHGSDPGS
# Lysophosphatidic acid receptor 1, sequence (Q92633 whole entry): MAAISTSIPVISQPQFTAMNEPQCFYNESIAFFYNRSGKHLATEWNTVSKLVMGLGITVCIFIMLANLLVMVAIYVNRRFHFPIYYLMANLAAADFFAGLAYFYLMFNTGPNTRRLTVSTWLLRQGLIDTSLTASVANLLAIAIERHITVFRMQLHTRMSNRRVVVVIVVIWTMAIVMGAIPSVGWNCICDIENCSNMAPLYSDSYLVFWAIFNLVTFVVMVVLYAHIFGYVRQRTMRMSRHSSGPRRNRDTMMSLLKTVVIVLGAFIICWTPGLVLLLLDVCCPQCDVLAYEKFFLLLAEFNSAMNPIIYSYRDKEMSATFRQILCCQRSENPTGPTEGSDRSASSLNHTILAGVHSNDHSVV
# Lysophosphatidic acid receptor 2, sequence (Q9HBW0 whole entry): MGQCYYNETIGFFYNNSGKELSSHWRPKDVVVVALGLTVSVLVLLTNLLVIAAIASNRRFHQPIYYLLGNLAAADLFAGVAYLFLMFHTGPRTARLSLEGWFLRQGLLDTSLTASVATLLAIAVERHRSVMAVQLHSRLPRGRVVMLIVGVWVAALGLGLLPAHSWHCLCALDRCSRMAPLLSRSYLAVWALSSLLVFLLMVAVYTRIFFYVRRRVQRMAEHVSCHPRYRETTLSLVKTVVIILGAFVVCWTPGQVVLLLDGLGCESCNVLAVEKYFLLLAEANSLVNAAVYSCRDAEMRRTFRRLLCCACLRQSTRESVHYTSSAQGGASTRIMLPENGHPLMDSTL
# Cytochrome P450 2D6, sequence (P10635 whole entry): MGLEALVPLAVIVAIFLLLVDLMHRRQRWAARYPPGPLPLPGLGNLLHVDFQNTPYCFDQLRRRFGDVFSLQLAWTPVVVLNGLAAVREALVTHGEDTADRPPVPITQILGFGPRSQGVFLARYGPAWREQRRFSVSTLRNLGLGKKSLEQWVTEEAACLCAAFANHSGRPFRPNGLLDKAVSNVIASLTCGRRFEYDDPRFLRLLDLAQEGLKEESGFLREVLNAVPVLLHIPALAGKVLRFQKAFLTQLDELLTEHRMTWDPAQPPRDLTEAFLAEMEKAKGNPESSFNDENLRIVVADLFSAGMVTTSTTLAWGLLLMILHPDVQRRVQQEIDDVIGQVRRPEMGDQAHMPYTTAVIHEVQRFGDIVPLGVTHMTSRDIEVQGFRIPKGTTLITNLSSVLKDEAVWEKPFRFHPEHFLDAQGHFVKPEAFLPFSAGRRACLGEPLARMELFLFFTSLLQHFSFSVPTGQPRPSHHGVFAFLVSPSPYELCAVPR
# Cytochrome P450 3A4, sequence (P08684 whole entry): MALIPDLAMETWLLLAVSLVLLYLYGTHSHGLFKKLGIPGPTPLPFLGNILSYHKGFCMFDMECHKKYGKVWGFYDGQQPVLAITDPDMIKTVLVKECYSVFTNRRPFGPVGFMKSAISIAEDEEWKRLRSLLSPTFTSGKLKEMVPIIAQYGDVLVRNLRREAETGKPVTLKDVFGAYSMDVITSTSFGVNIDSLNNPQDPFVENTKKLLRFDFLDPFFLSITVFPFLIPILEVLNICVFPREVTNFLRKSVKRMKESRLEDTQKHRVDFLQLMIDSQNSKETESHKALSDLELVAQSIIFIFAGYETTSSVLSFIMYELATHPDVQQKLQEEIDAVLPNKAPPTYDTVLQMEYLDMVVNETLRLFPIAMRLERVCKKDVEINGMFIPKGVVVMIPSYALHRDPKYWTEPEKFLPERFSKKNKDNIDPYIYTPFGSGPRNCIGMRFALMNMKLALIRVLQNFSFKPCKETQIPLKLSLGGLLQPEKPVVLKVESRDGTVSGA
compound,measurement,setting,value
CC(C)[C@@H](NC(=O)c1cc(C(F)(F)F)ccc1F)C(=O)N1CCC2(CC1)C(=O)N(C)C(=O)N2c1ccc2[nH]ncc2c1,AUC(0-t),[1],3080 ng·h/mL
same,IC50,Cytochrome P450 2D6,> 50 µM
same,IC50,Rattus norvegicus,0.0065 µM
same,inhibition,Rattus norvegicus,Dose-dependent effect
same,Cmax,[2],744 ng/mL
same,Activity,Mus musculus [3],Active
same,half-life,[4],4.2 h
same,bioavailability,[5],100%
same,fraction unbound,[6],0.273
same,Vd,[7],1.98 L/kg
same,Vd,[8],1.38 L/kg
same,IC50,[9],> 10 µM
same,Activity,Mus musculus [10],Dose-dependent effect
same,Vd,[11],0.655 L/kg
same,fraction unbound,[12],0.113
same,IC50,Cytochrome P450 3A4,> 50 µM
same,IC50,[13],> 10 µM
same,half-life,[14],8.88 h
same,Activity,Mus musculus [15],inactive
same,Cmax,[16],374 ng/mL
same,clearance,[17],36 mL/min/kg
same,half-life,[18],1.5 h
same,half-life,[19],1.8 h
same,clearance,[20],54 mL/min/kg
same,IC50,[21],> 10 µM
same,IC50,[22],> 50 µM
same,Ratio IC50,Autotaxin (Mus musculus),60
same,Ratio IC50,Autotaxin [23],20
same,IC50,Autotaxin [24],0.007 µM
